Source: ChEMBL document CHEMBL1687917, “Increased bioavailability of tricin-amino acid derivatives via a prodrug approach” (J Med Chem, 2011)

Key:
[1] = system: Plasma; assay: Plasma concentration in Crl:CD (SD) rat at 100 mg/kg, po after 0.5 to 4 hrs; format: ADME, organism-based; set-up: dose 100 mg/kg, route oral; details: in vivo
How it was run: (§1)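 Tricin was suspended in 1% aqueous methylcellulose (10 mL kg^-1), sonicated and given as a single gavage dose of 100, 300 or 1000 mg kg^-1 to male and female Crl:CD (SD) rats. Tail blood was taken at 0, 0.5, 2 and 4 h, and plasma tricin was quantified by RP-HPLC; means ± SEMs, n = 3.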

[2] = system: Plasma; assay: Plasma concentration in Crl:CD (SD) rat at 300 mg/kg, po after 0.5 to 4 hrs; format: ADME, organism-based; set-up: dose 300 mg/kg, route oral; details: in vivo; how it was run: as §1
[3] = system: Plasma; assay: Plasma concentration in Crl:CD (SD) rat at 1000 mg/kg, po after 0.5 to 4 hrs; format: ADME, organism-based; set-up: dose 1000 mg/kg, route oral; details: in vivo; how it was run: as §1
[4] = Cmax in Crl:CD (SD) rat at 300 mg/kg, po after 0.5 to 8 hrs by RP-HPLC; format: ADME, organism-based; set-up: dose 300 mg/kg, route oral; details: in vivo
How it was run: (§2)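 Male Crl:CD (SD) rats were given a single oral bolus of the prodrug by gavage at 100, 300 or 1000 mg kg^-1. Blood was drawn from the tail at 0, 0.5, 2, 4 and 8 h, and plasma was separated by centrifugation (6000 rpm, 10 min, 4 °C) and held at -25 °C for no more than 19 days. Released tricin was quantified. Two Cmax values were reported, with AUC over 0-8 h; means ± SEMs, n = 3.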

[5] = Cmax in Crl:CD (SD) rat at 1000 mg/kg, po after 0.5 to 8 hrs by RP-HPLC; format: ADME, organism-based; set-up: dose 1000 mg/kg, route oral; details: in vivo; how it was run: as §2
[6] = Stability of the compound in MDCK cell lysate assessed as half life; format: ADME, cell-based, Canis lupus familiaris; details: dog
How it was run: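 Whole-cell lysate was prepared from 1.33 × 10⁶ MDCK cells with lysis buffer, and prodrugs were incubated with it. Half-life was taken as the time to 50% release of parent drug through carbamate hydrolysis by endogenous enzymes; means ± SEMs, n = 3.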

[7] = Cmax in Crl:CD (SD) rat at 100 mg/kg, po after 0.5 to 8 hrs by RP-HPLC; format: ADME, organism-based; set-up: dose 100 mg/kg, route oral; details: in vivo; how it was run: as §2
[8] = AUC (0 to 8 hrs) in Crl:CD (SD) rat at 100 mg/kg, po after 0.5 to 8 hrs; format: ADME, organism-based; set-up: time < 8 hr, dose 100 mg/kg, route oral; details: plasma; how it was run: as §2
[9] = system: Mus musculus; assay: Toxicity in Crlj:CD1 (ICR) mouse assessed as abnormal appearance at 300 mg/kg/day, po for 14 days; format: organism-based; set-up: route oral; details: in vivo, 336 h
[10] = system: Mus musculus; assay: Toxicity in Crlj:CD1 (ICR) mouse assessed as abnormal body weight at 300 mg/kg/day, po for 14 days; format: organism-based; set-up: route oral; details: in vivo, 336 h
[11] = system: Mus musculus; assay: Toxicity in Crlj:CD1 (ICR) mouse assessed as abnormal food consumption at 300 mg/kg/day, po for 14 days; format: organism-based; set-up: route oral; details: in vivo, 336 h
[12] = system: Mus musculus; assay: Toxicity in Crlj:CD1 (ICR) mouse assessed as abnormal hematology at 300 mg/kg/day, po for 14 days; format: organism-based; set-up: route oral; details: in vivo, 336 h
[13] = system: Mus musculus; assay: Toxicity in Crlj:CD1 (ICR) mouse assessed as abnormal blood chemistry at 300 mg/kg/day, po for 14 days; format: organism-based; set-up: route oral; details: in vivo, 336 h
[14] = system: Mus musculus; assay: Toxicity in Crlj:CD1 (ICR) mouse assessed as abnormal autopsy test at 300 mg/kg/day, po for 14 days; format: organism-based; set-up: route oral; details: in vivo, 336 h
[15] = AUC (0 to 8 hrs) in Crl:CD (SD) rat at 300 mg/kg, po after 0.5 to 8 hrs; format: ADME, organism-based; set-up: time < 8 hr, dose 300 mg/kg, route oral; details: plasma; how it was run: as §2
[16] = AUC (0 to 8 hrs) in Crl:CD (SD) rat at 1000 mg/kg, po after 0.5 to 8 hrs; format: ADME, organism-based; set-up: time < 8 hr, dose 1000 mg/kg, route oral; details: plasma; how it was run: as §2

SMILES	Cp [1]	Cp [2]	Cp [3]	Cmax [4]	Cmax [5]	half-life [6]	Cmax [7]	AUC(0-t) at 8 h [8]	Activity [9]	Activity [10]	Activity [11]	Activity [12]	Activity [13]	Activity [14]	AUC(0-t) at 8 h [15]	AUC(0-t) at 8 h [16]
COc1cc(-c2cc(=O)c3c(O)cc(O)cc3o2)cc(OC)c1O [TRICIN]	< 60 ng/mL	< 60 ng/mL	< 60 ng/mL													
COc1cc(-c2cc(=O)c3c(O)cc(O)cc3o2)cc(OC)c1OC(=O)N[C@@H](C)C(=O)N[C@@H](CCC(=O)O)C(=O)O				2870 ng/mL	2880 ng/mL	2.75 h	692 ng/mL	10300 ng·h/mL	Non-toxic	Non-toxic	Non-toxic	Non-toxic	Non-toxic	Non-toxic	15100 ng·h/mL	21500 ng·h/mL
